An excerpt weighted towards active compounds, which were near 2.5% of everything screened.
NadD inh = blocks S. aureus nicotinate mononucleotide adenylyltransferase. 0.78% of 360,000 active. inhibition, % at 20 µM. purified NadD enzyme, colorimetric absorbance read-out; in the data active means inhibition above about 26%
Beta2AR agonist = agonists of human beta-2 adrenergic receptor inducing internalization. P07550. Am2.2-beta2AR cells, FAP receptor internalization, flow cytometry. response, % (concentration not given with the values). 0.43% of 340,000 active;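 active means response above a set limit, near 3 SD of response in nonfluorescent compounds, cut at about 42% in these data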
GRK2 inh = inhibitors of human GRK2 displacing RNA aptamer. P25098. bead flow cytometry, FAM-aptamer displacement from GRK2. inhibition of aptamer binding, % at 10 µM. 0.59% of 330,000 active;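 active means inhibition of aptamer binding above 40%, roughly 3 SD of noise, on plates passing a quality check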;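 further: median bead fluorescence of bound FAM aptamer so fluorescent compounds give negative values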
SENP1 inh = inhibitors of human SENP1 SUMO protease catalytic domain. Q9P0U3. recombinant SENP1 catalytic domain, CyPet-SUMO1-YPet FRET cleavage. inhibition, % at 10 µM. 0.21% of 360,000 active. AID 624204;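 active means inhibition at least 30% at 10 µM, raw YFP signal under a set limit, fluorescence ratio 0.5 to 1.5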;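 further: 0% = enzyme with DMSO and 100% = no enzyme wells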
Target sequence (Q9P0U3 419-644 limits assumed): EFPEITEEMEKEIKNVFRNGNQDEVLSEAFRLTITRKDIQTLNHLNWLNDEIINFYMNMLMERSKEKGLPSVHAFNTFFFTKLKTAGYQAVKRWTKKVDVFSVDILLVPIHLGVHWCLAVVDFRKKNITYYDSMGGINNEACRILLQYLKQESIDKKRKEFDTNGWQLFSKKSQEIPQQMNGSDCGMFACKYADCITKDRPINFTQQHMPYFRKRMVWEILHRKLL
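Test system: human SENP1 catalytic domain; medium: Tris pH 8 buffer plus EDTA, NaCl, BME, BSA, NP40, catalase; incubation: 50 min reaction at room temperature; technique: FRET, CFP and YFP emission; controls: no-enzyme low control and enzyme-plus-DMSO high control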
ABHD5-PLIN5 inh = inhibitors of human ABHD5-perilipin-5 interaction | Q00G26+Q8WTS1 | Split G. princeps luciferase complementation, luminescence, 4 h | inhibition, % at 4 µM | 0.78% of 360,000 active;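 active means inhibition above the mean inhibition across every tested compound plus 3 SD, cut at about 22% in these data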;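 further: 0% = DMSO only wells and the 100% control is not disclosed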
GRK2 inh confirm = human GRK2 inhibition confirmation, cherry pick 1; bead-bound GRK2, FAM-aptamer displacement, flow cytometry; 4% of 2,000 active; AID 504451; shares compounds with GRK2 inh; aptamer displacement, % at 10 µM;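 active means aptamer displacement above 40%, near three times the noise of non-fluorescent compounds, on plates passing quality checks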;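 further: negative values mostly reflect intrinsic compound fluorescence rather than true enhancement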
Aptamer quench SP = counter-screen for GRK2 aptamer inhibitors: fluorescent aptamer quenchers | fluorescence response (% of DMSO), % at 10 µM | shares compounds with GRK2 inh | AID 504580 | 2,000 tested, under 10 active | Carboxyfluorescein RNA aptamer on beads, flow cytometry quenching; active compounds read low;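 active means compounds that quench the bead-bound fluorescent RNA probe, cutting fluorescence to under half of the solvent control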;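 further: counterscreen run without GRK2 so only probe quenching by compound is measured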
GRK2 CP2 = human GRK2 inhibition confirmation, cherry pick 2; AID 504782; inhibition of aptamer binding, % at 10 µM; shares compounds with GRK2 inh; 360 tested, under 10 active; bead-bound GRK2, FAM-aptamer displacement, flow cytometry;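 active means inhibition of aptamer binding above 40%, about triple the noise seen with nonglowing compounds, on plates passing quality control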;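 further: negative values mostly come from compounds that fluoresce themselves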
FAM quench CP2 = counter-screen for GRK2 binding hits: quenchers of fluorescent RNA aptamer | carboxyfluorescein RNA aptamer beads, flow cytometry quenching; active compounds read low | fluorescence response vs DMSO, % at 10 µM | 360 tested, under 10 active | shares compounds with GRK2 inh;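 active means response vs DMSO under 50%, meaning signal dropped by over half, treated as fluorescence quencher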;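 further: labelled aptamer on streptavidin beads without GRK2 as a quench counter-screen; 100% = bead fluorescence of DMSO wells and lower means quenching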
An asterisk follows results filed as active.

What do the screens show for `CCOc1cc(N2CCOCC2)c(OCC)cc1NC(=O)c1cc(S(=O)(=O)N2CCOCC2)ccc1C`?
NadD inh: 0.5; Beta2AR agonist: 0.3; GRK2 inh: 8.0; SENP1 inh: 9.0; ABHD5-PLIN5 inh: 2.4; GRK2 inh confirm: -0.4; Aptamer quench SP: 97.1

What do the screens show for `Cc1ccc(Cn2c(Cc3ccccc3)nc3ccccc32)cc1`?
NadD inh: 1.7; Beta2AR agonist: 1.6; GRK2 inh: 96.0*; SENP1 inh: 1.2; ABHD5-PLIN5 inh: -5.9; GRK2 inh confirm: 1.0; Aptamer quench SP: 94.7

How did COc1ccc2[nH]cc(/C=C/c3cc[n+](C)cc3)c2c1 do in these assays?
NadD inh: 19.7; Beta2AR agonist: -110.2; GRK2 inh: 0.0; SENP1 inh: -17.5; ABHD5-PLIN5 inh: 2.0

How did CCNC(=O)N1C[C@H]2CON(C)[C@H]2C[C@H]1c1ccccc1Br do in these assays?
NadD inh: -7.1; SENP1 inh: 0.9; ABHD5-PLIN5 inh: 0.3

What do the screens show for `C=CCOc1cccc(NC(=O)c2ccccc2SC)c1`?
NadD inh: 3.1; Beta2AR agonist: 0.5; GRK2 inh: 92.0*; SENP1 inh: -0.9; ABHD5-PLIN5 inh: 2.9; GRK2 inh confirm: 0.7; Aptamer quench SP: 90.4

Results for CCOc1ncccc1C(=O)OCc1csc(CC(=O)Nc2ccccc2C)n1 ?
NadD inh: 0.4; Beta2AR agonist: 12.4; GRK2 inh: 3.0; SENP1 inh: -5.2; ABHD5-PLIN5 inh: -10.1

How did COc1ccccc1NS(=O)(=O)c1ccc(C(=O)NCCCN2CCOCC2)cc1 do in these assays?
NadD inh: -4.1; Beta2AR agonist: -2.8; SENP1 inh: 0.3; ABHD5-PLIN5 inh: 8.5

How did CSc1ccc(CN2CCN(S(=O)(=O)Cc3ccccc3)CC2)cc1 do in these assays?
NadD inh: -1.7; Beta2AR agonist: -13.2; GRK2 inh: 55.0*; SENP1 inh: -0.5; ABHD5-PLIN5 inh: -12.0; GRK2 CP2: -29.4; FAM quench CP2: 103.0

How did CN(C(=O)CO/N=C/c1ccc(Cl)cc1)c1ccccc1 do in these assays?
NadD inh: -5.3; Beta2AR agonist: 0.6; GRK2 inh: 2.0; SENP1 inh: 1.8; ABHD5-PLIN5 inh: -2.8

What do the screens show for `O=[N+]([O-])c1cccnc1N1CCN(c2ccccc2F)CC1`?
NadD inh: -6.2; Beta2AR agonist: 1.2; GRK2 inh: 46.0*; SENP1 inh: 0.5; ABHD5-PLIN5 inh: -3.9; GRK2 inh confirm: -3.4; Aptamer quench SP: 99.7

What do the screens show for `O=C(Nn1cnnc1)c1ccc(Cl)cc1[N+](=O)[O-]`?
NadD inh: 4.0; Beta2AR agonist: 0.0; GRK2 inh: 93.0*; SENP1 inh: -19.5; ABHD5-PLIN5 inh: 5.7; GRK2 inh confirm: -3.7; Aptamer quench SP: 100.6

What do the screens show for `CN1C2=CC=CC=CC2=[N+](C)C12C([N+](=O)[O-])=CC(=[N+]([O-])[O-])C=C2[N+](=O)[O-]` (centres undefined)?
NadD inh: 2.1; Beta2AR agonist: 18.5; GRK2 inh: 48.0*; SENP1 inh: 2.2; ABHD5-PLIN5 inh: 2.0; GRK2 inh confirm: 2.7; Aptamer quench SP: 99.7

Results for CCCNC(=O)C(Cc1cccc(C#N)c1)NC(=O)c1ccc(C#N)cc1 (centres undefined) ?
NadD inh: -1.4; Beta2AR agonist: -3.9; GRK2 inh: 82.0*; SENP1 inh: 2.5; ABHD5-PLIN5 inh: -1.7; GRK2 inh confirm: 1.2; Aptamer quench SP: 96.2

How did Cc1cccc(CC(C)NC(=O)c2cc(COc3ccc(C)c(C)c3)on2)n1 (centres undefined) do in these assays?
NadD inh: 2.4; Beta2AR agonist: 6.0; GRK2 inh: 2.0; SENP1 inh: 2.6; ABHD5-PLIN5 inh: -5.4

Source: PubChem BioAssay
